Source: PubChem BioAssay
The source made the active and inactive calls.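 How the source made its calls, unless noted: active means fluorescence slope after compound addition differing from the mean of all tested samples at 99.7% confidence, mostly higher but some lower; inactive means the rest.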

Tests used:
[1] = inhibitors of TNFa-induced NFkB p65 translocation, primary screen, imaging, HUVEC, MLSMR starter and 10KST1 sets (AID 438;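 active means inhibition above 20% together with a positive visual image hit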;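 further: compound added about 3h40 before a 20 min TNFalpha stimulation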;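 on inhibition: signal is the nuclear over cytoplasmic p65 intensity ratio per well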); settings: HUVEC TNFa-induced p65 nuclear translocation; cell count: measured here: nuclei count (cytotoxicity indicator), at 2.08 µM; inhibition: at 2 µM, stronger effect = higher value, 0% TNFa-plus-vehicle, 100% no-TNFa wells
[2] = reduction of polyQ htt aggregates in cells – imaging, exon1htt(103Q)mCFP cells, high-content imaging, primary screen (AID 483;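 active means visual image review flags a hit and inhibition of aggregation exceeds 20%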;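 further: compound exposure lasted 3 days before fixation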;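 on nuclei count: percent of the per-plate median nuclei count of sample wells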); settings: exon1htt(103Q)mCFP cell line, aggregate imaging, at 2 µM; inhibition of aggregation: stronger effect = higher value; nuclei count: measured here: cell count, toxicity
[3] = endothelial E-selectin expression blockers – imaging, HUVEC, immunofluorescence, MLSMR starter and 10KST1 sets, primary screen (AID 487;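 active means visually confirmed hit in the image check and inhibition above 20%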;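 on inhibition: signal is fraction of cell area covered by stained E-selectin grains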;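 on nuclei count: 100% = median nuclei count of all wells on the same plate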); settings: HUVEC TNFalpha-induced E-selectin immunofluorescence imaging, at 2 µM; inhibition: stronger effect = higher value; nuclei count: measured here: cell number, toxicity
[4] = molecular target: Voltage-gated potassium channel subunit beta-2 (Rattus norvegicus) (UniProt P62483); experiment: inhibitors of rat Kvbeta2 reductase activity – biochemical, NADPH fluorescence, primary screen (AID 622;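 active means fluorescence slope higher than the sample average by over 3 SD, cut at about -0.22 in these data, passing the limit was not always enough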;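 further: slope of raw intensity against log time taken from 70 to 1610 s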); settings: recombinant KvBeta, 4-cyanobenzaldehyde reduction, at 10 µM, stronger effect = higher value
[5] = molecular target: Voltage-gated potassium channel subunit beta-2 (Rattus norvegicus) (UniProt P62483); experiment: enhancers of rat Kvbeta2 NADPH turnover – biochemical, NADPH fluorescence, primary screen (AID 623;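 active means NADPH fluorescence slope more negative than the mean of all samples by about 3 SD, 99.7% confidence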;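 further: fluorescence intensity change per second fitted from 20 to 320 s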); settings: Recombinant KvBeta, NADPH fluorescence decrease slope, 10 min; at 10 µM; stronger effect = lower value
[6] = molecular target: Muscarinic acetylcholine receptor M4 (Homo sapiens) (UniProt P08173); experiment: M4-linked GIRK flux change, two-sided – cell-based, HEK293 M4/GIRK, thallium flux, BTC-AM, M4 allosteric agonist project, primary screen (AID 625); settings: at 10 µM, actives lie on both sides;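 further: thallium influx through GIRK channels coupled to M4 in HEK293 cells with BTC-AM dye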
How it was run: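 System: HEK293 cells with M4 receptor and GIRK channels | Incubation: Cells overnight at 37 °C, BTC-AM loading 1 h, reads 2 min total | Technique: Kinetic BTC-AM fluorescence sampled at 1 Hz, 10 s pre-addition baseline | Measure: Post-addition slope, 15–24 s, of baseline-normalized fluorescence | Control set: Carbachol positive, DMSO negative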

[7] = blockers of RIG-like receptor reporter activation – cell-based, Sendai virus stimulus, luciferase, 10K MLSCN set, TLR/RLR signaling modifier project, primary screen (AID 602276;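 active means inhibition at or above 50% at 10 µM; inactive means inhibition below 50%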;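 further: firefly luciferase from ISG56 promoter only with Renilla not read in this screen; 0% = Sendai virus plus DMSO and 100% = medium plus DMSO without virus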); settings: HEK293 RL24 IRF3 luciferase reporter, at 10 µM, stronger effect = higher value
[8] = TLR3 IRF3 reporter activation blockers – cell-based, poly I:C stimulus, luciferase, 10K MLSCN set, primary screen (AID 602277;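 active means inhibition of the reporter signal at or above 50%; inactive means inhibition below 50%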); settings: HEK293-TLR3 RL24 IRF3 luciferase reporter, at 10 µM, stronger effect = higher value

Chain of Muscarinic acetylcholine receptor M4 (Homo sapiens) (P08173 whole entry, looked up): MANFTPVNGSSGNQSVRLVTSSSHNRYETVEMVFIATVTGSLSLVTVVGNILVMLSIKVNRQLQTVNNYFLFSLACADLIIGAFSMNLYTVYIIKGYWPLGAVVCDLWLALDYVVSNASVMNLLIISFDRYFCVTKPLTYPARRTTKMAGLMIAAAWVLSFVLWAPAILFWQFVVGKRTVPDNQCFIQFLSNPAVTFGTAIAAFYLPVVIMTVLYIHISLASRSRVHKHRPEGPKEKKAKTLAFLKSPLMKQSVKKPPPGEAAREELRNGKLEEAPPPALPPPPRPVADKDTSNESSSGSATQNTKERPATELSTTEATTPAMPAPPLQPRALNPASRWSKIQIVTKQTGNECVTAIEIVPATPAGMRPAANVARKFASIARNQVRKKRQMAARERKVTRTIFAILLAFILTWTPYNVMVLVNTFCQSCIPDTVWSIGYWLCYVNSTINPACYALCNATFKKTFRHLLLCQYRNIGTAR
Chain of Voltage-gated potassium channel subunit beta-2 (Rattus norvegicus) (P62483 whole entry, looked up): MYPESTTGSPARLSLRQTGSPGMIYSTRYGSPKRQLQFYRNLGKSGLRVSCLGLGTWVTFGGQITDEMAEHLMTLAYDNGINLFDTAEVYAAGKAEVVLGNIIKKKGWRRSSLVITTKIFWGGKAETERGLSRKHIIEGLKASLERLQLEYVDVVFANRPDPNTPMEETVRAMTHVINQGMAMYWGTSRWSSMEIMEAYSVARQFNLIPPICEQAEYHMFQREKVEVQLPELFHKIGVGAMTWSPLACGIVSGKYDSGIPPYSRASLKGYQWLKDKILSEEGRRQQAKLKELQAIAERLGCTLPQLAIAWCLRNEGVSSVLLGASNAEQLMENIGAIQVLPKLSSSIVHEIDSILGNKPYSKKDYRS

Compound | cell count [1] | inhibition [1] | inhibition of aggregation [2] | nuclei count [2] [%] | inhibition [3] | nuclei count [3] [%] | fluorescence slope [4] | NADPH fluorescence slope [5] | fluorescence slope [6] | inhibition [7] | inhibition [8]
CCNS(=O)(=O)c1c(C)cc(N2CCCC2=O)cc1C | 498 | -8% (inactive) | 4.4% (inactive) | 88.1 | 27.7% (inactive) | 89 | -0.438 (inactive) | 9.1e-05 (inactive) | 0.00655 (inactive) | -1.95% (inactive) | 0.215% (inactive)
c1ccc2c(c1)C(=Nn1cnnc1)c1ccccc1-2 | 606 | -3.4% (inactive) | 15.7% (inactive) | 101 | -107% (inactive) | 122 | -0.448 (inactive) | -6.8e-05 (inactive) | 0.00319 (inactive) | 10.6% (inactive) | 11% (inactive)
CC(C)(C)OC(=O)N1CCC(C(=O)N2CCCCCC2)CC1 | 383 | 4.6% (inactive) | 0.1% (inactive) | 90 | -36.8% (inactive) | 97 | -0.529 (inactive) | -8e-05 (inactive) | 0.00575 (inactive) | 7.78% (inactive) | 11.9% (inactive)
Cc1cc(/N=C/N(C)C)on1 | 522 | 1.5% (inactive) | 3.5% (inactive) | 104 | -19.3% (inactive) | 104 | -0.586 (inactive) | -4.7e-05 (inactive) | 0.00679 (inactive) | 19% (inactive) | 16% (inactive)
c1ccc(CCc2nn3c(Cn4cnc5ccccc54)nnc3s2)cc1 | 598 | -3.3% (inactive) | -18% (inactive) | 100 | -29.5% (inactive) | 97.5 | -0.53 (inactive) | 2.5e-05 (inactive) | 0.00554 (inactive) | 14.9% (inactive) | -3.65% (inactive)
Cc1cc(C)c(C)c(S(=O)(=O)Nc2ccc(O)cc2)c1C | 187 | -8.6% (inactive) | 37.3% (active) | 87.5 | -7.7% (inactive) | 74.8 | -0.539 (inactive) | -1.7e-05 (inactive) | 0.00478 (inactive) | 10.8% (inactive) | 18.5% (inactive)
O=C(Cn1nnc(-c2cccs2)n1)OC1CCCCC1 | 298 | -4.7% (inactive) | -0.1% (inactive) | 98.6 | -108% (inactive) | 108 | -0.547 (inactive) | -9.5e-06 (inactive) | 0.00395 (inactive) | 11.6% (inactive) | 5.67% (inactive)
CCN(C#N)c1nc(NC(C)C)nc(NC(C)C)n1 | 354 | 3.3% (inactive) | 14.7% (inactive) | 100 | -0.6% (inactive) | 82.6 | -0.316 (inactive) | -5.2e-05 (inactive) | 0.00491 (inactive) | 0.243% (inactive) | 9.55% (inactive)
CCC(=O)Nc1cccc(Br)c1 | 323 | 2.9% (inactive) | 17.6% (inactive) | 99.7 | -38.1% (inactive) | 123 | -0.541 (inactive) | -6e-05 (inactive) | 0.0051 (inactive) | -18.4% (inactive) | -1.97% (inactive)
COc1ccc(NCc2nnc(SCC(=O)Nc3cc(C)cc(C)c3)o2)cc1 | 396 | -1.1% (inactive) | 8.7% (inactive) | 101 | 36.7% (inactive) | 79.5 | -0.4 (inactive) | -0.000139 (inactive) | 0.00688 (inactive) | 11% (inactive) | 22.6% (inactive)
CC(C)CN1C(=O)c2ccc(C(=O)Nc3nccs3)cc2C1=O | 513 | 8.1% (inactive) | -20.1% (inactive) | 120 | -335% (inactive) | 137 | -0.586 (inactive) | -2.9e-06 (inactive) | 0.00611 (inactive) | 13.3% (inactive) | 5.57% (inactive)
C=CCn1c(C)cc(C(=O)CSc2nc3ccccc3c(=O)[nH]2)c1C | 278 | -0.8% (inactive) | 11.4% (inactive) | 92 | -59.5% (inactive) | 104 | -0.52 (inactive) | -3.3e-05 (inactive) | 0.0056 (inactive) | -41.3% (inactive) | -75.7% (inactive)
O=C(CS(=O)(=O)c1cn(Cc2ccc(F)cc2)c2ccccc12)N1CCCCC1 | 474 | -0.2% (inactive) | -5% (inactive) | 116 | 16.9% (inactive) | 110 | -0.303 (inactive) | -6.4e-05 (inactive) | 0.00645 (inactive) | 3.28% (inactive) | 11.2% (inactive)
O=C(Cc1nn[nH]n1)NCCC1=CCCCC1 | 402 | 1.7% (inactive) | 2.5% (inactive) | 99.7 | -1.4% (inactive) | 113 | -0.567 (inactive) | -8.7e-06 (inactive) | 0.00606 (inactive) | 5.61% (inactive) | 18% (inactive)
CC(=O)Nc1cccc(NC(=O)CSc2nnnn2C)c1 | 754 | -2.1% (inactive) | -16.5% (inactive) | 104 | -135% (inactive) | 131 | -0.481 (inactive) | -5.6e-05 (inactive) | 0.00501 (inactive) | 21.2% (inactive) | 13.5% (inactive)
